Assay [1] concerns Klebsiella pneumoniae. Kind of assay: Antibacterial activity against Klebsiella pneumoniae at 50 ug/ml after 24 hrs by agar well diffusion method. The format is functional. As to conditions: read-out: DIZ. In outline: (§1)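 Agar well diffusion. Nutrient plates swabbed with 24 h broth culture of the bacterium; 6 mm wells bored and loaded with DMSO solutions of compound (wells at 50 and 100 per well). Chloramphenicol positive control, DMSO negative control. Plates held 37 °C, 24 h; inhibition zone diameter (mm) measured, mean of duplicates.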
(Agar diffusion results depend on both activity and mobility in agar.)

The test system of another assay is A549. Kind of assay: Cytotoxicity against human A549 cells up to 0.2 mM after 72 hrs by MTT assay. Background: Tetrazolium assays rely on reduction of a dye to a coloured formazan, in cell work by metabolically active cells.
The subject of assay [2] is Staphylococcus aureus. In words: Antibacterial activity against Staphylococcus aureus at 100 ug/ml after 24 hrs by agar well diffusion method. It counts as functional. As to conditions: read-out: DIZ. In short, it runs like this: as §1
The test system of assay [3] is Aspergillus niger. Kind of assay: Antifungal activity against Aspergillus niger at 50 ug/ml after 48 hrs by agar well diffusion method. It counts as functional. Particulars: read-out: DIZ. In outline:
(§2)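 Fungal agar well diffusion. Plates swabbed with fungal culture, 6 mm wells filled with DMSO solutions of compound (50 and 100 per well). Ketoconazole positive and DMSO negative controls. Plates incubated 28 °C for 48 h; zone of inhibition diameter (mm) read, average of duplicates.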

Assay [4] has as its system Bacillus subtilis. In words: Antibacterial activity against Bacillus subtilis at 50 ug/ml after 24 hrs by agar well diffusion method. The format is functional. Particulars: read-out: DIZ. In short, it runs like this:
as §1

The test system of assay [5] is Pseudomonas aeruginosa. In words: Antibacterial activity against Pseudomonas aeruginosa at 100 ug/ml after 24 hrs by agar well diffusion method. It counts as functional. Particulars: read-out: DIZ. In short, it runs like this: as §1
The test system of assay [6] is Klebsiella pneumoniae. Kind of assay: Antibacterial activity against Klebsiella pneumoniae at 100 ug/ml after 24 hrs by agar well diffusion method. The format is functional. As to conditions: read-out: DIZ. In outline: as §1
Assay [7] has as its system Staphylococcus aureus. In words: Antibacterial activity against Staphylococcus aureus at 50 ug/ml after 24 hrs by agar well diffusion method. It counts as functional. Particulars: read-out: DIZ. In short, it runs like this: as §1
The subject of assay [8] is Aspergillus niger. In words: Antifungal activity against Aspergillus niger at 100 ug/ml after 48 hrs by agar well diffusion method. As to conditions: read-out: DIZ. The format is functional. In short, it runs like this: as §2
Assay [9] deals with Penicillium chrysogenum. In words: Antifungal activity against Penicillium chrysogenum at 100 ug/ml after 48 hrs by agar well diffusion method. The format is functional. As to conditions: read-out: DIZ. In outline:
as §2

The subject of assay [10] is Bacillus subtilis. In words: Antibacterial activity against Bacillus subtilis at 100 ug/ml after 24 hrs by agar well diffusion method. It counts as functional. As to conditions: read-out: DIZ. In outline:
as §1

Assay [11] relates to Pseudomonas aeruginosa. Kind of assay: Antibacterial activity against Pseudomonas aeruginosa at 50 ug/ml after 24 hrs by agar well diffusion method. The format is functional. As to conditions: read-out: DIZ. In short, it runs like this:
as §1

Assay [12] relates to Penicillium chrysogenum. In words: Antifungal activity against Penicillium chrysogenum at 50 ug/ml after 48 hrs by agar well diffusion method. As to conditions: read-out: DIZ. It counts as functional. In short, it runs like this:
as §2

For twelve molecules, zone of inhibition and Activity results are on record in ChEMBL document CHEMBL2040768, “Synthesis, antimicrobial and cytotoxic activities of sulfone linked bis heterocycles” (Eur J Med Chem, 2012).

Calls of active or inactive are those of the source. The rule behind the calls is not given here.

As to `Nn1c(CS(=O)(=O)Nc2ccc(Cl)cc2)nnc1CS(=O)(=O)C1CNN=C1S(=O)(=O)c1ccc(Cl)cc1` (stereo unspecified), the zone of inhibition at 50 µg/mL in the assay with Klebsiella pneumoniae [1] was 28 mm; in the assay with Aspergillus niger [3], 28 mm; in the assay with Bacillus subtilis [4], 24 mm; in the assay on Staphylococcus aureus [7] it was 25 mm; in the assay with Pseudomonas aeruginosa [11], 21 mm; in the assay on Penicillium chrysogenum [12], 29 mm. Further, the outcome in the assay on A549 was inactive. For the same molecule, the zone of inhibition at 100 µg/mL with Staphylococcus aureus [2] came out at 27 mm; in the assay on Pseudomonas aeruginosa [5] it was 24 mm; with Klebsiella pneumoniae [6] it was 30 mm; in the assay with Aspergillus niger [8] it was 30 mm; with Penicillium chrysogenum [9], 32 mm; in the assay on Bacillus subtilis [10] it was 27 mm.
As to `O=S(=O)(Cc1nnc(CS(=O)(=O)c2c[nH]nc2S(=O)(=O)c2ccccc2)s1)Nc1ccccc1`, the zone of inhibition at 50 µg/mL worked out at 14 mm in the assay with Klebsiella pneumoniae [1]; 15 mm in the assay on Aspergillus niger [3]; 15 mm with Bacillus subtilis [4]; 16 mm in the assay on Staphylococcus aureus [7]; 10 mm in the assay on Pseudomonas aeruginosa [11]; 16 mm in the assay on Penicillium chrysogenum [12]. The outcome in the assay with A549 was inactive. Further, the zone of inhibition at 100 µg/mL with Staphylococcus aureus [2] stood at 17 mm; in the assay with Pseudomonas aeruginosa [5] it was 12 mm; in the assay with Klebsiella pneumoniae [6], 16 mm; in the assay on Aspergillus niger [8], 17 mm; in the assay on Penicillium chrysogenum [9], 19 mm; in the assay with Bacillus subtilis [10], 17 mm.
For the molecule `O=S(=O)(/C=C/S(=O)(=O)c1ccc(Cl)cc1)Cc1nnc(CS(=O)(=O)Nc2ccc(Cl)cc2)s1`, the zone of inhibition at 50 µg/mL with Klebsiella pneumoniae [1] was found to be 33 mm; with Aspergillus niger [3], 31 mm; with Bacillus subtilis [4], 27 mm; in the assay on Staphylococcus aureus [7], 29 mm; in the assay on Pseudomonas aeruginosa [11], 25 mm; with Penicillium chrysogenum [12], 32 mm. Besides, the outcome in the assay with A549 was inactive. In addition, the zone of inhibition at 100 µg/mL was 32 mm with Staphylococcus aureus [2]; 27 mm in the assay with Pseudomonas aeruginosa [5]; 35 mm in the assay with Klebsiella pneumoniae [6]; 33 mm in the assay with Aspergillus niger [8]; 35 mm with Penicillium chrysogenum [9]; 29 mm in the assay on Bacillus subtilis [10].
As to `Nn1c(CS(=O)(=O)Nc2ccccc2)nnc1CS(=O)(=O)c1c[nH]nc1S(=O)(=O)c1ccccc1`, the zone of inhibition at 50 µg/mL with Klebsiella pneumoniae [1] amounted to 24 mm; with Aspergillus niger [3], 19 mm; with Bacillus subtilis [4], 19 mm; with Staphylococcus aureus [7] it was 19 mm; in the assay with Pseudomonas aeruginosa [11], 15 mm; in the assay on Penicillium chrysogenum [12], 20 mm. In the assay on A549, the outcome was inactive. The zone of inhibition at 100 µg/mL in the assay on Staphylococcus aureus [2] was determined as 21 mm; in the assay with Pseudomonas aeruginosa [5], 17 mm; with Klebsiella pneumoniae [6], 26 mm; with Aspergillus niger [8], 23 mm; in the assay on Penicillium chrysogenum [9], 23 mm; with Bacillus subtilis [10], 23 mm.
Regarding `O=S(=O)(Cc1nnc(CS(=O)(=O)C2CNN=C2S(=O)(=O)c2ccc(Cl)cc2)s1)Nc1ccc(Cl)cc1` (stereo unspecified), the zone of inhibition at 50 µg/mL in the assay on Klebsiella pneumoniae [1] turned out to be 25 mm; in the assay on Aspergillus niger [3], 28 mm; with Bacillus subtilis [4] it was 25 mm; in the assay on Staphylococcus aureus [7], 24 mm; with Pseudomonas aeruginosa [11], 22 mm; in the assay with Penicillium chrysogenum [12] it was 28 mm. Also, in the assay on A549, the outcome was inactive. Moreover, the zone of inhibition at 100 µg/mL is 27 mm in the assay on Staphylococcus aureus [2]; 23 mm in the assay on Pseudomonas aeruginosa [5]; 28 mm in the assay on Klebsiella pneumoniae [6]; 29 mm with Aspergillus niger [8]; 31 mm in the assay with Penicillium chrysogenum [9]; 26 mm with Bacillus subtilis [10].
With `Cc1ccc(NS(=O)(=O)Cc2nnc(CS(=O)(=O)C3CNN=C3S(=O)(=O)c3ccc(C)cc3)s2)cc1` (stereo unspecified), the zone of inhibition at 50 µg/mL was 16 mm with Klebsiella pneumoniae [1]; 11 mm in the assay with Aspergillus niger [3]; 14 mm with Bacillus subtilis [4]; 11 mm in the assay on Staphylococcus aureus [7]; 11 mm with Pseudomonas aeruginosa [11]; 13 mm in the assay on Penicillium chrysogenum [12]. Besides, the result with A549 was inactive. Further, the zone of inhibition at 100 µg/mL in the assay with Staphylococcus aureus [2] was 13 mm; in the assay on Pseudomonas aeruginosa [5], 13 mm; in the assay on Klebsiella pneumoniae [6] it was 18 mm; with Aspergillus niger [8], 14 mm; with Penicillium chrysogenum [9], 16 mm; in the assay on Bacillus subtilis [10], 16 mm.
With `O=S(=O)(/C=C/S(=O)(=O)c1ccccc1)Cc1nnc(CS(=O)(=O)Nc2ccccc2)s1`, the zone of inhibition at 50 µg/mL was 24 mm in the assay with Klebsiella pneumoniae [1]; 19 mm in the assay on Aspergillus niger [3]; 22 mm with Bacillus subtilis [4]; 19 mm with Staphylococcus aureus [7]; 16 mm in the assay with Pseudomonas aeruginosa [11]; 21 mm with Penicillium chrysogenum [12]. The result in the assay on A549 was inactive. In addition, the zone of inhibition at 100 µg/mL was found to be 21 mm with Staphylococcus aureus [2]; 17 mm with Pseudomonas aeruginosa [5]; 26 mm in the assay with Klebsiella pneumoniae [6]; 22 mm with Aspergillus niger [8]; 24 mm with Penicillium chrysogenum [9]; 24 mm in the assay on Bacillus subtilis [10].
As to `Nn1c(CS(=O)(=O)/C=C/S(=O)(=O)c2ccccc2)nnc1CS(=O)(=O)Nc1ccccc1`, the zone of inhibition at 50 µg/mL in the assay with Klebsiella pneumoniae [1] amounted to 26 mm; with Aspergillus niger [3], 21 mm; with Bacillus subtilis [4], 24 mm; with Staphylococcus aureus [7] it was 21 mm; in the assay with Pseudomonas aeruginosa [11] it was 17 mm; in the assay with Penicillium chrysogenum [12], 23 mm. Also, in the assay on A549, the outcome was inactive. Also, the zone of inhibition at 100 µg/mL with Staphylococcus aureus [2] came to 23 mm; with Pseudomonas aeruginosa [5] it was 18 mm; in the assay on Klebsiella pneumoniae [6], 28 mm; in the assay with Aspergillus niger [8] it was 24 mm; in the assay on Penicillium chrysogenum [9] it was 26 mm; with Bacillus subtilis [10], 26 mm.
With `O=S(=O)(Cc1nnc(CS(=O)(=O)c2c[nH]cc2S(=O)(=O)c2ccc(Cl)cc2)s1)Nc1ccc(Cl)cc1`, the zone of inhibition at 50 µg/mL in the assay with Klebsiella pneumoniae [1] amounted to 29 mm; with Aspergillus niger [3], 29 mm; in the assay on Bacillus subtilis [4], 27 mm; with Staphylococcus aureus [7] it was 26 mm; in the assay with Pseudomonas aeruginosa [11], 23 mm; in the assay on Penicillium chrysogenum [12] it was 30 mm. For the same molecule, in the assay on A549, the result was inactive. For the same molecule, the zone of inhibition at 100 µg/mL came to 27 mm in the assay on Staphylococcus aureus [2]; 25 mm with Pseudomonas aeruginosa [5]; 30 mm with Klebsiella pneumoniae [6]; 31 mm in the assay with Aspergillus niger [8]; 33 mm with Penicillium chrysogenum [9]; 29 mm in the assay with Bacillus subtilis [10].
Consider `O=S(=O)(Cc1nnc(CS(=O)(=O)c2c[nH]cc2S(=O)(=O)c2ccc(Cl)cc2)o1)Nc1ccc(Cl)cc1`, for which the zone of inhibition at 50 µg/mL worked out at 23 mm in the assay on Klebsiella pneumoniae [1]; 21 mm in the assay on Aspergillus niger [3]; 17 mm in the assay on Bacillus subtilis [4]; 18 mm with Staphylococcus aureus [7]; 18 mm with Pseudomonas aeruginosa [11]; 22 mm with Penicillium chrysogenum [12]. Also, the outcome in the assay with A549 was inactive. Also, the zone of inhibition at 100 µg/mL was 20 mm in the assay on Staphylococcus aureus [2]; 20 mm in the assay on Pseudomonas aeruginosa [5]; 25 mm in the assay with Klebsiella pneumoniae [6]; 24 mm in the assay on Aspergillus niger [8]; 26 mm in the assay on Penicillium chrysogenum [9]; 21 mm in the assay on Bacillus subtilis [10].
With `O=S(=O)(Cc1nnc(CS(=O)(=O)c2c[nH]nc2S(=O)(=O)c2ccc(Cl)cc2)o1)Nc1ccc(Cl)cc1`, the zone of inhibition at 50 µg/mL in the assay with Klebsiella pneumoniae [1] is 23 mm; in the assay on Aspergillus niger [3] it was 20 mm; in the assay on Bacillus subtilis [4] it was 21 mm; in the assay with Staphylococcus aureus [7], 20 mm; in the assay on Pseudomonas aeruginosa [11] it was 19 mm; in the assay with Penicillium chrysogenum [12], 21 mm. Moreover, the outcome with A549 was inactive. Further, the zone of inhibition at 100 µg/mL in the assay on Staphylococcus aureus [2] was 23 mm; with Pseudomonas aeruginosa [5], 21 mm; with Klebsiella pneumoniae [6] it was 24 mm; in the assay with Aspergillus niger [8], 23 mm; in the assay with Penicillium chrysogenum [9], 24 mm; in the assay on Bacillus subtilis [10], 22 mm.
As to `O=S(=O)(Cc1nnc(CS(=O)(=O)c2c[nH]nc2S(=O)(=O)c2ccc(Cl)cc2)s1)Nc1ccc(Cl)cc1`, the zone of inhibition at 50 µg/mL in the assay with Klebsiella pneumoniae [1] amounted to 30 mm; in the assay on Aspergillus niger [3], 30 mm; with Bacillus subtilis [4], 28 mm; with Staphylococcus aureus [7], 27 mm; in the assay with Pseudomonas aeruginosa [11] it was 24 mm; in the assay with Penicillium chrysogenum [12] it was 31 mm. For the same molecule, the outcome in the assay with A549 was inactive. For the same molecule, the zone of inhibition at 100 µg/mL was found to be 29 mm in the assay on Staphylococcus aureus [2]; 26 mm with Pseudomonas aeruginosa [5]; 33 mm with Klebsiella pneumoniae [6]; 32 mm with Aspergillus niger [8]; 34 mm with Penicillium chrysogenum [9]; 31 mm in the assay on Bacillus subtilis [10].
